Results from ChEMBL document CHEMBL2311383, “Discovery of piperazin-1-ylpyridazine-based potent and selective stearoyl-CoA desaturase-1 inhibitors for the treatment of obesity and metabolic syndrome” (J Med Chem, 2013).
Active and inactive are the calls of the source. No cut-off for these calls is given here.

Experiments:
[1] = molecular target: Acyl-CoA (8-3)-desaturase (Rattus norvegicus) (UniProt Q920R3); assay: Inhibition of delta5 desaturase in Sprague-Dawley rat liver microsome at 10 uM; format: microsomes
Stearoyl-CoA desaturase = molecular target: T1, Stearoyl-CoA desaturase (Homo sapiens, UniProt O00767); assay: Inhibition of SCD1 in human HepG2 cells using [14C]-stearate substrate assessed as decreased production of [14C]-oleic acid after 24 hrs; format: cell-based
T1 sequence (O00767 whole entry): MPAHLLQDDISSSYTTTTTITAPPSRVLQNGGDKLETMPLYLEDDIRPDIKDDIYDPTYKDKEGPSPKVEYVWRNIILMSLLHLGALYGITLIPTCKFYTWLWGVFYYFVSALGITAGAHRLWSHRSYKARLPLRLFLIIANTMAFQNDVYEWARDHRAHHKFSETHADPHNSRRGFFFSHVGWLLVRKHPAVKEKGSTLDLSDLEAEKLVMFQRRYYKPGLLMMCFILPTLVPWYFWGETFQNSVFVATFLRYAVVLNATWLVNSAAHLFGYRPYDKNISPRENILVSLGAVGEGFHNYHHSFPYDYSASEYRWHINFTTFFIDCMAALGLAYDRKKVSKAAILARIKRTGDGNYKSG

[2] = molecular target: Acyl-CoA 6-desaturase (Rattus norvegicus) (UniProt Q9Z122); assay: Inhibition of delta6 desaturase in Sprague-Dawley rat liver microsome using cis,cis-9,12-octadecadienoic acid substrate at 10 uM
Acyl-CoA desaturase 1 = molecular target: T2, Acyl-CoA desaturase 1 (Mus musculus, UniProt P13516); assay: Inhibition of SCD1 in ICR mouse liver microsome using [9,10 3H]- stearoyl-Coenzyme A substrate assessed as decreased production of tritiated water after 20 min by scintillation counting analysis
T2 sequence (P13516 whole entry): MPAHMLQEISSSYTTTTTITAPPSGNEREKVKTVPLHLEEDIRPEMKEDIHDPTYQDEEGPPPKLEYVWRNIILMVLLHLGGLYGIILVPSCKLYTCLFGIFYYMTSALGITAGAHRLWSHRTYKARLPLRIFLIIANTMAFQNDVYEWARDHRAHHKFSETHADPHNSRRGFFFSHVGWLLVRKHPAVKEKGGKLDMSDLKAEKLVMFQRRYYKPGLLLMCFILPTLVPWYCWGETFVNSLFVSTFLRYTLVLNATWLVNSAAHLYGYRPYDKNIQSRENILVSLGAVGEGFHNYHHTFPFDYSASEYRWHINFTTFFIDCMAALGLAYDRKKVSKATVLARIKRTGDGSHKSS

Rattus norvegicus = assay: In vivo inhibition of SCD1 in Lewis rat liver microsome at 15 mg/kg, ip administered qd for 2 days; format: functional; conditions: 48 h, route intraperitoneal
Method in brief: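 Lewis rats fed high-carbohydrate diet for one week, fasted 4 h, then dosed orally (0.1–1 mg/kg in 0.2% Tween 20/1% CMC; n = 4), killed 4 h later; ip arm 15 mg/kg once daily for two days. Liver microsomes prepared, SCD1 activity measured by tritiated water release from [9,10-3H]stearoyl-CoA. Mean ± SD of at least four rats.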

[3] = Apparent permeability from basolateral to apical side in human Caco2 cells; format: ADME, cell-based; conditions: Caco-2
Method in brief: (§1)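 Caco-2 monolayers; apparent permeability a-to-b and b-to-a reported in 10⁻⁶ cm/s.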

[4] = Metabolic stability in rat liver microsome after 30 mins by LC/MS/MS analysis; format: ADME; conditions: liver microsomes, read-out: Stability
Method in brief: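 Compound incubated 30 min with rat liver microsomes; percent parent remaining by LC/MS/MS.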

[5] = Apparent permeability from apical to basolateral side in human Caco2 cells; format: ADME, cell-based; conditions: Caco-2; method in brief: as §1

Sequence of Acyl-CoA 6-desaturase (Rattus norvegicus) (Q9Z122 whole entry, looked up): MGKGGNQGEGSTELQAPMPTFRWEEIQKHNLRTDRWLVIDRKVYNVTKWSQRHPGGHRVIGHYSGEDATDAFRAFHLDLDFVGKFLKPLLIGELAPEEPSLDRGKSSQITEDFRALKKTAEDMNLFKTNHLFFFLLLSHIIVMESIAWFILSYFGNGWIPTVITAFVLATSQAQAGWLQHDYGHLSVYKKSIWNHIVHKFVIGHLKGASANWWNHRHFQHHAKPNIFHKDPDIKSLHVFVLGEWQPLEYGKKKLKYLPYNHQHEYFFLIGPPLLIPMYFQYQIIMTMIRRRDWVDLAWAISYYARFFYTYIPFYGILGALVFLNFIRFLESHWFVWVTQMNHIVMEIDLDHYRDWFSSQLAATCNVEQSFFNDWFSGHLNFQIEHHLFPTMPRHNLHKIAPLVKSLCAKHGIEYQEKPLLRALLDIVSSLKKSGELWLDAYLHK
Sequence of Acyl-CoA (8-3)-desaturase (Rattus norvegicus) (Q920R3 whole entry, looked up): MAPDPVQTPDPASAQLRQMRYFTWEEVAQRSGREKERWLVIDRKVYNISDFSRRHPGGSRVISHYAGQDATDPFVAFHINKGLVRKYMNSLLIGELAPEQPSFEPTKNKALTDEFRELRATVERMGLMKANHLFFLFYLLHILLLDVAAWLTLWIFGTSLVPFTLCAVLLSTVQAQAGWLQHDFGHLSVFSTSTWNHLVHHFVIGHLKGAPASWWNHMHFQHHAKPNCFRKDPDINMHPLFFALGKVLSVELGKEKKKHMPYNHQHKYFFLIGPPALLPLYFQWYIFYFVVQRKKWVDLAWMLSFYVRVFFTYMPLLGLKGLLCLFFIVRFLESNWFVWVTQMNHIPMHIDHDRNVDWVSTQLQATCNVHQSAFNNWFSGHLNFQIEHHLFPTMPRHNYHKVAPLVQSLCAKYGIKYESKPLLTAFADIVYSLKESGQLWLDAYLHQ

SMILES | inhibition [1] | IC50 (Stearoyl-CoA desaturase) [nM] | inhibition [2] | IC50 (Acyl-CoA desaturase 1) [nM] | inhibition in vivo at 15 mg/kg (Rattus norvegicus) [%] | Papp B→A [3] [×10⁻⁶ cm/s] | remaining at 0.5 h [4] [%] | Papp A→B [5] [×10⁻⁶ cm/s]
O=C(NCCC1CC1)c1ccc(N2CCN(C(=O)c3cnc(Cl)nc3C(F)(F)F)CC2)nn1 | inactive | 5870 | inactive | 321 | – | – | – | –
COc1ccc(F)cc1C(=O)N1CCN(c2ccc(C(=O)NCCC3CC3)nn2)CC1 | – | – | – | 710 | – | – | – | –
O=C(NCCC1CC1)c1ccc(N2CCN(C(=O)c3cc(F)ccc3F)CC2)nn1 | – | – | – | 3110 | – | – | – | –
O=C(NCCC1CC1)c1ccc(N2CCN(C(=O)C3CC3C(F)(F)F)CC2)nn1 (configuration not stated) | – | – | – | > 1000 | – | – | – | –
O=C(NCCC1CC1)c1ccc(N2CCN(C(=O)c3ccoc3C(F)(F)F)CC2)nn1 | inactive | 290 | inactive | – | – | – | – | –
O=C(NCCC1CC1)c1ccc(N2CCN(C(=O)c3ccccc3F)CC2)nn1 | – | – | – | > 1000 | – | – | – | –
CN(C)c1ccccc1C(=O)N1CCN(c2ccc(C(=O)NCCC3CC3)nn2)CC1 | – | – | – | 920 | – | – | – | –
O=C(NCCCC1CC1)c1ccc(N2CCN(C(=O)c3ccccc3C(F)(F)F)CC2)nn1 | inactive | – | inactive | 34 | > 60 | 30 | 63 | 32
COc1ccc(Br)c(C(=O)N2CCN(c3ccc(C(=O)NCCCc4ccccc4)cn3)CC2)c1 | – | – | – | 5100 | – | – | – | –
O=C(NCCC1CC1)c1ccc(N2CCN(C(=O)c3cc(F)ccc3Cl)CC2)nn1 | inactive | 192 | inactive | 62 | – | 29 | 66 | 28
Cc1ccc(CNC(=O)c2ccc(N3CCN(C(=O)c4ccccc4C(F)(F)F)CC3)nn2)o1 | inactive | – | inactive | 15 | < 30 | 23 | 37 | 25
CC(C)CCNC(=O)c1cnc(N2CCN(C(=O)c3ccccc3C(F)(F)F)CC2)nc1 | – | – | – | > 10000 | – | – | – | –
O=C(NCCC1CC1)c1ccc(N2CCN(C(=O)c3cccc(F)c3C(F)(F)F)CC2)nn1 | inactive | – | inactive | 58 | – | 26 | 72 | 20
CC(C)CCNC(=O)c1ccc(N2CCN(C(=O)c3ccccc3C(F)(F)F)CC2)nc1 | – | – | – | 78 | – | – | – | –
CC(C(=O)N1CCN(c2ccc(C(=O)NCCC3CC3)nn2)CC1)(C(F)(F)F)C(F)(F)F | inactive | 119 | inactive | 113 | – | – | – | –
O=C(NCCc1ccccc1)c1ccc(N2CCN(C(=O)c3ccccc3C(F)(F)F)CC2)nn1 | inactive | – | inactive | – | – | 15 | 56 | 16
O=C(Nc1ccccc1)c1ccc(N2CCN(C(=O)c3ccccc3C(F)(F)F)CC2)nn1 | inactive | – | inactive | 83 | – | 10 | 9 | 13
Cc1ccc(C)c(C(=O)N2CCN(c3ccc(C(=O)NCCC4CC4)nn3)CC2)c1 | – | – | – | 942 | – | – | – | –
N#Cc1ccccc1C(=O)N1CCN(c2ccc(C(=O)NCCC3CC3)nn2)CC1 | – | – | – | > 1000 | – | – | – | –
O=C(NCCCCC1CC1)c1ccc(N2CCN(C(=O)c3ccccc3C(F)(F)F)CC2)nn1 | inactive | – | inactive | – | – | 17 | 42 | 13
O=C(NCc1ccccn1)c1ccc(N2CCN(C(=O)c3ccccc3C(F)(F)F)CC2)nn1 | – | – | – | 352 | – | – | – | –
O=C(Nc1ccccn1)c1ccc(N2CCN(C(=O)c3ccccc3C(F)(F)F)CC2)nn1 | – | – | – | 1400 | – | – | – | –
O=C(NCc1ccccc1)c1ccc(N2CCN(C(=O)c3ccccc3C(F)(F)F)CC2)nn1 | inactive | – | inactive | 6 | – | 34 | 97 | 34
O=C(NCCC1CC1)c1ccc(N2CCN(C(=O)c3ccc(F)cc3C(F)(F)F)CC2)nn1 | inactive | – | inactive | 21 | > 60 | 22 | 69 | 22

SMILES | inhibition [1] | IC50 (Stearoyl-CoA desaturase) [nM] | inhibition [2] | IC50 (Acyl-CoA desaturase 1) [nM] | inhibition in vivo at 15 mg/kg (Rattus norvegicus) [%] | Papp B→A [3] [×10⁻⁶ cm/s] | remaining at 0.5 h [4] [%] | Papp A→B [5] [×10⁻⁶ cm/s]
O=C(NC[C@@H](O)c1ccccc1)c1ccc(N2CCN(C(=O)c3ccccc3C(F)(F)F)CC2)nn1 | inactive | – | inactive | – | > 60 | 29 | 82 | 23
CCCCCCNC(=O)c1ncc(N2CCN(C(=O)c3ccccc3C(F)(F)F)CC2)cn1 | – | – | – | 1200 | – | – | – | –
CCOCCNC(=O)c1ccc(N2CCN(C(=O)c3ccccc3C(F)(F)F)CC2)nn1 | – | – | – | 1250 | – | – | – | –
O=C(NCc1ccn[nH]1)c1ccc(N2CCN(C(=O)c3ccccc3C(F)(F)F)CC2)nn1 | – | – | – | > 1000 | – | – | – | –
CCCCCCNC(=O)c1ccc(N2CCN(C(=O)c3ccccc3C(F)(F)F)CC2)nn1 | inactive | – | inactive | 21 | – | 18 | 14 | 20
O=C(NCCC1CC1)c1ccc(N2CCN(C(=O)/C=C\C(F)(F)F)CC2)nn1 | – | – | – | > 10000 | – | – | – | –
O=C(NCCC1CC1)c1ccc(N2CCN(C(=O)c3ccccc3C(=O)O)CC2)nn1 | – | – | – | > 10000 | – | – | – | –
O=C(NC[C@H](O)c1ccccc1)c1ccc(N2CCN(C(=O)c3ccccc3C(F)(F)F)CC2)nn1 | inactive | – | inactive | – | – | 28 | 92 | 22
CC(C)(O)CCNC(=O)c1ccc(N2CCN(C(=O)c3ccccc3C(F)(F)F)CC2)nn1 | – | – | – | 10000 | – | – | – | –
O=C(NCCCc1ccccc1)c1ccc(N2CCN(C(=O)c3ccccc3C(F)(F)F)CC2)nn1 | inactive | – | inactive | 69 | – | – | – | –
CC(C)CCNC(=O)c1cnc(N2CCN(C(=O)c3ccccc3C(F)(F)F)CC2)cn1 | – | – | – | > 10000 | – | – | – | –
CCCCCNC(=O)c1ccc(N2CCN(C(=O)c3ccccc3C(F)(F)F)CC2)nn1 | inactive | – | inactive | 25 | – | 22 | 49 | 22
CN(C)c1ccc(Cl)c(C(=O)N2CCN(c3ccc(C(=O)NCCC4CC4)nn3)CC2)c1 | – | – | – | > 10000 | – | – | – | –
CC(C)CCNC(=O)c1ccc(N2CCN(C(=O)c3ccccc3C(F)(F)F)CC2)cn1 | – | – | – | 220 | – | – | – | –
O=C(NCc1cocn1)c1ccc(N2CCN(C(=O)c3ccccc3C(F)(F)F)CC2)nn1 | – | – | – | 272 | – | – | – | –
CC1CCCCC1C(=O)N1CCN(c2ccc(C(=O)NCCC3CC3)nn2)CC1 (configuration not stated) | – | – | – | 680 | – | – | – | –
O=C(NCc1ccc(C(F)(F)F)o1)c1ccc(N2CCN(C(=O)c3ccccc3C(F)(F)F)CC2)nn1 | inactive | – | inactive | 31 | – | 18 | 78 | 18
CC(CNC(=O)c1ccc(N2CCN(C(=O)c3ccccc3C(F)(F)F)CC2)nn1)c1ccccc1 (configuration not stated) | inactive | – | inactive | 150 | – | – | – | –
Cc1cnc(CNC(=O)c2ccc(N3CCN(C(=O)c4ccccc4C(F)(F)F)CC3)nn2)cn1 | inactive | – | inactive | 33 | – | – | – | –
CCCCCCCNC(=O)c1ccc(N2CCN(C(=O)c3ccccc3C(F)(F)F)CC2)nn1 | inactive | – | inactive | 18 | – | – | – | –
O=C(NCc1nccs1)c1ccc(N2CCN(C(=O)c3ccccc3C(F)(F)F)CC2)nn1 | inactive | – | inactive | 32 | – | 29 | 79 | 29
O=C(NCc1ncco1)c1ccc(N2CCN(C(=O)c3ccccc3C(F)(F)F)CC2)nn1 | – | – | – | 500 | – | – | – | –
O=C(NCCC1CC1)c1ccc(N2CCN(C(=O)c3cc(Cl)ccc3Cl)CC2)nn1 | inactive | 101 | inactive | 34 | – | – | – | –
